# Data as given in publication PMC9401513 (Clinical Cancer Research, 2021).
# Key:
# [1] = test system: patients with advanced solid tumors; assay: Adverse events graded by NCI-CTCAE v4.03 in phase I patients; format: in vivo, human; settings: every 3 weeks, all cycles, N = 112
# Outline: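 Test compound was given by IV infusion over about 60 min every 3 weeks in sequential dose-escalation cohorts to adults with advanced solid tumors (ECOG 0–1). Adverse events were graded by NCI-CTCAE v4.03 over all cycles and tabulated as treatment-related by dose level. G-CSF was permitted after cycle 1. Antiemetics and corticosteroids were given at the physician's discretion.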
# [2] = Immunogenicity: anti-drug antibodies and neutralizing antibodies; format: in vivo, human
# Outline: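 Anti-drug antibodies were measured by a validated electrochemiluminescent assay. Samples were taken on days 1 and 15 of cycle 1, day 1 of each later cycle, and at end of treatment. ADA-positive samples were tested for neutralizing antibodies by a validated competitive ligand-binding electrochemiluminescent method.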
# [3] = test system: platinum-resistant ovarian cancer; assay: Objective tumor response by RECIST v1.1, ovarian cancer; format: in vivo, human
# Outline: (§1)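 Investigators assessed tumor response by RECIST v1.1 every 6 weeks (every-3-weeks cohorts) or every 8 weeks (every-2-weeks cohorts). CR and PR in expansion cohorts were confirmed by repeat assessment at least 4 weeks later, and ORR was calculated. NSCLC patients were preselected for moderate-to-high tumor PTK7 by IHC. Later TNBC patients were preselected for moderately high-to-high PTK7. Ovarian cancer patients were platinum-resistant and not preselected.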
# [4] = test system: advanced TNBC; assay: Objective tumor response by RECIST v1.1, TNBC; format: in vivo, human; settings: every 3 weeks
# Outline: as §1
# [5] = test system: patient-derived xenograft models; settings: cited from earlier work
# [6] = every 2 weeks, N = 19, (95% CI)
# [7] = every 3 weeks, N = 44, (95% CI)
molecule,measurement,setting,value
"cofetuzumab pelidotin (conjugate, chains of the INN, looked up, auristatin-0101 payload, vc linker) VH: QVQLVQSGPEVKKPGASVKVSCKASGYTFTDYAVHWVRQAPGKRLEWIGVISTYNDYTYNNQDFKGRVTMTRDTSASTAYMELSRLRSEDTAVYYCARGNSYFYALDYWGQGTSVTVSS VL: EIVLTQSPATLSLSPGERATLSCRASESVDSYGKSFMHWYQQKPGQAPRLLIYRASNLESGIPARFSGSGSGTDFTLTISSLEPEDFAVYYCQQSNEDPWTFGGGTKLEIK","TRAE Arthralgia, Grade 3",[1],1 (0.9) n (%)
same,"TRAE Arthralgia, Grade 4",[1],0 n (%)
same,"TRAE Arthralgia, Total",[1],19 (17.0) n (%)
same,"TRAE Decreased appetite, Grade 1",[1],11 (9.8) n (%)
same,"TRAE Decreased appetite, Grade 2",[1],7 (6.3) n (%)
same,"TRAE Decreased appetite, Grade 3",[1],0 n (%)
same,"TRAE Decreased appetite, Grade 4",[1],0 n (%)
same,"TRAE Decreased appetite, Total",[1],18 (16.1) n (%)
same,"TRAE Diarrhea, Grade 1",[1],8 (7.1) n (%)
same,"TRAE Diarrhea, Grade 2",[1],8 (7.1) n (%)
same,"TRAE Diarrhea, Grade 3",[1],1 (0.9) n (%)
same,"TRAE Diarrhea, Grade 4",[1],0 n (%)
same,"TRAE Diarrhea, Total",[1],17 (15.2) n (%)
same,"TRAE Fatigue, Grade 1",[1],19 (17.0) n (%)
same,"TRAE Fatigue, Grade 2",[1],19 (17.0) n (%)
same,"TRAE Fatigue, Grade 3",[1],3 (2.7) n (%)
same,"TRAE Fatigue, Grade 4",[1],0 n (%)
same,"TRAE Fatigue, Total",[1],41 (36.6) n (%)
same,"TRAE Headache, Grade 1",[1],13 (11.6) n (%)
same,"TRAE Headache, Grade 2",[1],19 (17.0) n (%)
same,"TRAE Headache, Grade 3",[1],5 (4.5) n (%)
same,"TRAE Headache, Grade 4",[1],0 n (%)
same,"TRAE Headache, Total",[1],37 (33.0) n (%)
same,"TRAE Myalgia, Grade 1",[1],11 (9.8) n (%)
same,"TRAE Myalgia, Grade 2",[1],3 (2.7) n (%)
same,"TRAE Myalgia, Grade 3",[1],1 (0.9) n (%)
same,"TRAE Myalgia, Grade 4",[1],0 n (%)
same,"TRAE Myalgia, Total",[1],15 (13.4) n (%)
same,"TRAE Nausea, Grade 1",[1],28 (25.0) n (%)
same,"TRAE Nausea, Grade 2",[1],21 (18.8) n (%)
same,"TRAE Nausea, Grade 3",[1],1 (0.9) n (%)
same,"TRAE Nausea, Grade 4",[1],0 n (%)
same,"TRAE Nausea, Total",[1],50 (44.6) n (%)
same,"TRAE Neutropenia, Grade 1",[1],0 n (%)
same,"TRAE Neutropenia, Grade 2",[1],4 (3.6) n (%)
same,"TRAE Neutropenia, Grade 3",[1],17 (15.2) n (%)
same,"TRAE Neutropenia, Grade 4",[1],11 (9.8) n (%)
same,"TRAE Neutropenia, Total",[1],32 (28.6) n (%)
same,"TRAE Peripheral sensory neuropathy, Grade 1",[1],7 (6.3) n (%)
same,"TRAE Peripheral sensory neuropathy, Grade 2",[1],7 (6.3) n (%)
same,"TRAE Peripheral sensory neuropathy, Grade 3",[1],0 n (%)
same,"TRAE Peripheral sensory neuropathy, Grade 4",[1],0 n (%)
same,"TRAE Peripheral sensory neuropathy, Total",[1],14 (12.5) n (%)
same,"TRAE Vomiting, Grade 1",[1],10 (8.9) n (%)
same,"TRAE Vomiting, Grade 2",[1],14 (12.5) n (%)
same,"TRAE Vomiting, Grade 3",[1],4 (3.6) n (%)
same,"TRAE Vomiting, Grade 4",[1],0 n (%)
same,"TRAE Vomiting, Total",[1],28 (25.0) n (%)
same,patients with ADA at baseline (not boosted by treatment),[2]; every 2 weeks cohorts,4%
same,patients with treatment-induced ADA and NAb,"[2]; every 2 weeks, 25 evaluable patients",4%
same,infusion-related reaction in ADA-positive patient,"[2]; every 2 weeks, one patient, day 1 cycle 4, resolved same day",grade 2 IRR
same,patients positive for treatment-induced ADA,"[2]; every 3 weeks, 108 evaluable patients",10.2%
same,CR (number),[3]; 2.1 mg/kg every 3 weeks,1
same,CR (number),[3]; 2.8 mg/kg every 2 weeks,1
same,PR (number),[3]; 2.8 mg/kg every 2 weeks,2
same,CR (number),[3]; 3.2 mg/kg every 2 weeks,1
same,PR (number),[3]; 3.2 mg/kg every 2 weeks,1
same,overall objective response rate,"[3]; both regimens, n = 63",27%
same,patients achieving CR,[3]; every 2 weeks,11%
same,patients achieving PR,[3]; every 2 weeks,16%
same,ORR,[3]; [6],26 (9–51) %
same,mDOR,[3]; [6],6.5 (3.9–8.3) mo
same,mPFS,[3]; [6],3.8 (3.1–7.4) mo
same,patients achieving CR,[3]; every 3 weeks,7%
same,patients achieving PR,[3]; every 3 weeks,21%
same,ORR,[3]; [7],27 (15–43) %
same,mDOR,[3]; [7],4.2 (2.8–8.3) mo
same,mPFS,[3]; [7],2.9 (2.3–5.5) mo
same,CR,[4]; N = 29,0 N
same,PR,[4]; N = 29,6 N
same,ORR,"[4]; N = 29, (95% CI)",21 (8–40) %
same,mDOR,"[4]; N = 29, (95% CI)",4.3 (1.3–10.2) mo
same,mPFS,"[4]; N = 29, (95% CI)",1.5 (1.4–4.3) mo
same,antitumor activity compared with standard chemotherapy,[5]; patient-derived xenograft models,greater antitumor activity than standard chemotherapy
same,antitumor effect in patient-derived xenograft models,[5]; preclinical,sustained tumor regression
same,effect on tumor-initiating cells (TICs),[5]; serial transplantation experiments,reduced the frequency of TICs
